This is an account of results in ChEMBL document CHEMBL1127419, “A comparative molecular field analysis model for 6-arylpyrrolo[2,1-d] [1,5]benzothiazepines binding selectively to the mitochondrial benzodiazepine receptor” (J Med Chem, 1994).

Broadly, the IC50 is the point on the concentration scale where inhibition reaches its midpoint. A lower IC50 goes with higher potency.

Molecules are shown by their SMILES.

The target in assay [1] is T1, Translocator protein (Rattus norvegicus, UniProt P16257). Put plainly: (§1) Displacement of [3H]-PK 11195 from rat peripheral (mitochondrial) benzodiazepine receptor. A digest of the protocol:
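Male CD rat (~150 g) cerebral cortex membranes washed in 50 mM phosphate-buffered saline, pH 7.4. 10 mg wet tissue incubated 120 min at 4 °C with 1 nM [3H]PK 11195 and 8–12 drug concentrations. Nonspecific binding defined with 1 μM PK 11195. Filtration, scintillation counting. IC50 by nonlinear curve fitting; triplicate points.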
(Loss of bound radioactivity is the signal in a displacement assay; it reports binding, not function.)

Assay [2] has as its target T1, Translocator protein. The assay is described as §1. The source holds these as a separate data set.

T1 sequence (P16257 whole entry, looked up): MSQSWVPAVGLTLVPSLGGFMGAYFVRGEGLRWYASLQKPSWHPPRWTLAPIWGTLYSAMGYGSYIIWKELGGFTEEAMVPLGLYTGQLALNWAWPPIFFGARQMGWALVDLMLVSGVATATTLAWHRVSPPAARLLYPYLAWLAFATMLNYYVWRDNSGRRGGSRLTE

`CCCCCC(=O)OC1=C(c2ccccc2)Sc2ccccc2-n2cccc21` showed an IC50 in assay [1] of 23.4 nM. In other words, the double-digit nanomolar range. As for `CN(C)C(=O)OC1=C(c2ccccc2)Sc2c(Cl)cccc2-n2cccc21`, the IC50 is 4 nM in assay [2] and 3.98 nM in assay [1]. With `COc1ccc(C2=C(OC(=O)c3cc(OC)c(OC)c(OC)c3)c3cccn3-c3ccccc3S2)cc1`, the IC50 in assay [1] was 100000 nM.

Take `CS(=O)(=O)OC1=C(c2ccccc2)Sc2ccccc2-n2cccc21`: the IC50 in assay [1] is 57.5 nM. Regarding `COc1ccc(C2=C(OC(=O)N(C)C)c3cccn3-c3cc(Cl)ccc3S2)cc1`, in assay [1], the IC50 was 166 nM. Compared with the last molecule, the IC50 is about 2.9-fold higher. `CC(=O)OC1=C(c2ccccc2)Sc2c(Cl)cccc2-n2cccc21` showed an IC50 in assay [1] of 7.59 nM. In the case of `CN(C)C(=O)OC1=C(c2ccccc2F)Sc2ccccc2-n2cccc21`, the results for the IC50 in assay [2] and in assay [1] were 31 nM and 30.9 nM, respectively. In turn, `CCCC(=O)OC1=C(c2ccc(OC)cc2)Sc2ccccc2-n2cccc21` had an IC50 in assay [1] of 27.5 nM. Same read-out and setting: next, `CCCC(=O)OC1=C(c2ccccc2)Sc2ccccc2-n2cccc21`: 21.4 nM; `COc1ccc(C2=C(OC(=O)c3cc(OC)c(OC)c(OC)c3)c3cccn3-c3cc(Cl)ccc3S2)cc1`: 100000 nM. Take `COc1ccc(C2=C(OC(=O)c3cccnc3)c3cccn3-c3ccccc3S2)cc1`: the IC50 in assay [1] was 100000 nM. Consider `CC(=O)OC1=C(c2ccc(F)cc2)Sc2ccccc2-n2cccc21`, for which the IC50 was 28 nM in assay [2] and 28.2 nM in assay [1]. As to `COc1ccc(C2=C(OC(=O)c3cc(OC)c(OC)c(OC)c3)c3cccn3-c3cc(C(F)(F)F)ccc3S2)cc1`, the IC50 in assay [1] was 100000 nM.

Turning to `CC(=O)OC1=C(c2ccc(Cl)cc2)Sc2ccccc2-n2cccc21`, the IC50 in assay [2] is 30 nM; in assay [1], 30.2 nM. As to `COc1ccc(C2=C(OC(C)=O)c3cccn3-c3cccc(Cl)c3S2)cc1`, the IC50 in assay [1] is 20.4 nM. In the case of `CC(=O)OC1=C(c2ccccc2)Sc2cc(C)ccc2-n2cccc21`, the IC50 in assay [2] and in assay [1] was 112 nM throughout. The molecule `COc1ccc(C2=C(OC(=O)N(C)C)c3cccn3-c3cc(C(F)(F)F)ccc3S2)cc1` showed an IC50 in assay [1] of 295 nM. With `CCC(=O)OC1=C(c2ccccc2)Sc2ccccc2-n2cccc21`, the IC50 in assay [1] was 66.1 nM. `CC(=O)OC1=C(c2ccccc2F)Sc2ccccc2-n2cccc21`: the IC50 in assay [2] and in assay [1] was 38 nM each time. In the case of `CC(=O)OC1=C(c2ccccc2)Sc2ccccc2-n2cccc21`, in assay [1], the IC50 was 19.5 nM. This counts as double-digit nanomolar. As to `CC(=O)OC1=C(c2ccccc2)Sc2ccc(C)cc2-n2cccc21`, the IC50 is 675 nM in assay [2] and 676 nM in assay [1]. `COc1ccc(C2=C(OC(=O)N(C)C)c3cccn3-c3ccccc3S2)cc1` showed an IC50 in assay [1] of 9.12 nM. On to `CN(C)C(=O)OC1=C(c2ccccc2)Sc2ccccc2-n2cccc21`, for which, in assay [1], the IC50 was 9.12 nM. This lies in the single-digit nanomolar range.

As to `COc1ccc(C2=C(OC(C)=O)c3cccn3-c3ccccc3S2(=O)=O)cc1`, the IC50 in assay [1] was 631 nM. Turning to `O=C1c2cccn2-c2ccccc2S(=O)(=O)C1c1ccccc1` (stereo not given), the IC50 in assay [1] is 100000 nM.

In assay [1], `CCC(=O)OC1=C(c2ccc(OC)cc2)Sc2ccccc2-n2cccc21` showed an IC50 of 29.5 nM. In the case of `COc1ccc(C2=C(OC(=O)c3ccncc3)c3cccn3-c3ccccc3S2)cc1`, in assay [1], the IC50 was 100000 nM. On the same count and under the same terms, next, `COc1ccc(C2C(=O)c3cccn3-c3ccccc3[S+]2[O-])cc1` (stereo not given): 22900 nM.
